Results on eleven molecules are retold here after ChEMBL document CHEMBL1144353 (J Med Chem, 2005).

pIC50, pKi: −log10 of the molar value. Some results are limits rather than exact numbers.

The subject of experiment [1] is System L amino acid transporter (Cricetulus griseus). Briefly: Inhibition of [3H]leucine uptake by L-amino acid transporter system in Chinese hamster ovary cells.
In experiment [2] the test system is Rattus norvegicus. Description: Plasma levels 2 hours after peroral dosing of 30 mg/kg in rats was determined. In kind it is functional, organism-based. On the set-up: dose 30 mg/kg. Summed up: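 Sprague-Dawley rats were given a single 30 mg/kg oral dose. Plasma was sampled 2 h after dosing, with brain levels taken at the same time point, and drug concentration is reported in ng/mL.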

Experiment [3] is described as follows: Equilibrium dissociation constant for Voltage-gated calcium channel alpha2-delta subunit as inhibition of [3H]gabapentin binding to pig brain membranes. The arrangement: species or system Sus scrofa, Membrane. Summed up:
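Pig cortical membranes (10-20 µg protein/well) with wheat germ agglutinin SPA beads and 30 nM [3H]gabapentin in 10 mM HEPES/10 mM MgSO4, pH 7.4, incubated overnight (15-24 h) at room temperature, then scintillation counted. Mean ± SEM, N = 4.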

Experiment [4] can be described thus: Inhibition of [3H]leucine uptake into CHO cells. It is filed as functional, cell-based, Cricetulus griseus. A digest of the protocol: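 CHO-K1 monolayers (90-100% confluent) were washed twice for 20 min at 37 °C in Na+-free choline buffer. Cells were then exposed for 2 min at room temperature to 2 µCi/mL L-[3H]leucine with test compound, 10 mM to 300 nM in half-log steps, in duplicate. Controls were no drug and 10 mM L-leucine. Uptake was stopped with cold buffer washes and counted by scintillation. IC50 from nonlinear least-squares regression.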

Experiment [5] has as its system Rattus norvegicus. Briefly: Ratio of brain level and plasma level 2 hours after peroral dosing of 30 mg/kg in rats was determined. In kind it is functional, organism-based. On the set-up: dose 30 mg/kg. Summed up: (§1)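 Sprague-Dawley rats were dosed orally at 30 mg/kg and sampled at 2 h. Brain and plasma levels were measured in ng/mL, and B/P is the brain-to-plasma ratio.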

The subject of experiment [6] is Rattus norvegicus. Briefly: Brain levels 2 hours after peroral dosing of 30 mg/kg in rats was determined. It is filed as functional. The conditions noted are these: route oral. A digest of the protocol: as §1

One may read the pIC50 as −log10 of the IC50, conventionally taken in molar units. Higher therefore signals a small IC50. `CC(C)C[C@H](CN)CC(=O)O` [PREGABALIN] had a negative logarithm of the IC50 (pIC50) in experiment [1] of 3.80. Moreover, the Plasma level in the experiment with Rattus norvegicus [2] was 19400 ng/mL.

For orientation: pKi means the negative decadic logarithm of the Ki, by convention in mol/L. Turning to `CCC(CC)C1CC1(CN)C(=O)O` (stereo in doubt; 12), the pKi in experiment [3] was 6.25. Besides, in experiment [4] (cho), the pIC50 was less than 2.08.

With `NCC1(C(=O)O)CC12CCCC2` (stereo unspecified), the negative-log Ki (pKi) in experiment [3] was 7.64. This molecule showed a pIC50 in experiment [4] (Cricetulus griseus, CHO, 2 min) of less than 2.08.

In the case of `NCC1(C(=O)O)CC12CCCCC2` (stereo unspecified), the pKi in experiment [3] is 7.89. The B/P in the experiment on Rattus norvegicus [5] came to 0.054. Further, in the experiment with Rattus norvegicus [6], the Brain level stood at 385 ng/mL. The pIC50 in experiment [1] was less than 2.60; in experiment [4] (Cricetulus griseus, CHO, 2 min), less than 2.60. This molecule yielded a Plasma level in the experiment with Rattus norvegicus [2] of 7070 ng/mL.

Turning to `NCC1(C(=O)O)CC12CCC2` (stereo unspecified), in experiment [3], the pKi was 6.70. The pIC50 in experiment [4] (Cricetulus griseus, CHO, 2 min) is less than 2.60.

For `CCC(CC)C1CC1(CN)C(=O)O` (stereo in doubt), the pKi in experiment [3] was 6.20. This molecule showed a pIC50 in experiment [4] (cho) of less than 2.60.

In the case of `CC(C)CC1CC1(CN)C(=O)O` (stereo in doubt; 36), the negative logarithm of the Ki (pKi) in experiment [3] is 6.48. This molecule also gave a pIC50 in experiment [4] (cho) of less than 2.60.

Turning to `NCC1(C(=O)O)CC1`, the pKi in experiment [3] was less than 5.00. The pIC50 in experiment [4] (Cricetulus griseus, CHO, 2 min) is less than 2.08.

As to `CCCC1(CCC)CC1(CN)C(=O)O` (stereo unspecified), the pKi in experiment [3] was 6.70. This molecule also gave a pIC50 in experiment [4] (Cricetulus griseus, CHO, 2 min) of less than 2.60.

For `CC(C)CC1CC1(CN)C(=O)O` (stereo in doubt), the negative logarithm of the Ki (pKi) in experiment [3] was 7.43. Also, the pIC50 in experiment [4] (cho) is less than 2.08.

Consider `CC(C)C1CC1(CN)C(=O)O` (stereo unspecified), for which the pKi in experiment [3] is 6.47. In experiment [4] (Cricetulus griseus, CHO, 2 min), this molecule gave a pIC50 of less than 2.08.
